Experiments:
Assay type in all cases: functional, cell-based
[1] = tested on: MCF7; experiment: Antiproliferative activity against human MCF7 cells after 72 hrs by MTT assay; conditions: MCF7, 72 h
In short: (§1)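 Log-phase cells seeded at 2 × 10⁴ cells/ml, 24 h at 37 °C in 5% CO₂, then exposed to compounds for 72 h at 37 °C. MTT (5 mg/ml) added for 4 h, medium discarded, formazan dissolved in DMSO, absorbance read at 570 nm. Each concentration in triplicate, experiment repeated three times. IC50 from dose-response curves of inhibition ratio versus untreated control.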

[2] = Antiproliferative activity against human Bel7402 cells after 72 hrs by MTT assay; conditions: Bel-7402, 72 h; in short: as §1
[3] = tested on: HCT-116; experiment: Antiproliferative activity against human HCT116 cells after 72 hrs by MTT assay; conditions: HCT-116, 72 h; in short: as §1

Row | SMILES | IC50 [1] [µM] | IC50 [2] [µM] | IC50 [3] [µM]
1 | Cc1ccccc1NC1=C/C(=N/NC(N)=S)C(=O)N=C1Nc1ccccc1C | 0.58 | 1.71 | 1.52
2 | Cc1cccc(NC2=C/C(=N/NC(N)=S)C(=O)N=C2Nc2cccc(C)c2)c1 | 0.15 | 2.73 | 8.65
3 | Cc1ccc(NC2=C/C(=N/NC(N)=S)C(=O)N=C2Nc2ccc(C)cc2)cc1 | 3.06 | 4.33 | 7.04
4 | NC(=S)N/N=C1/C=C(Nc2ccccc2Cl)C(Nc2ccccc2Cl)=NC1=O | 3.49 | 3.42 | 3.54
5 | NC(=S)N/N=C1/C=C(Nc2cccc(Cl)c2)C(Nc2cccc(Cl)c2)=NC1=O | 0.63 | 2.19 | 3.38
6 | NC(=S)N/N=C1/C=C(Nc2ccc(Cl)cc2)C(Nc2ccc(Cl)cc2)=NC1=O | 1.37 | 0.82 | 0.19
7 | COc1ccccc1NC1=C/C(=N/NC(N)=S)C(=O)N=C1Nc1ccccc1OC | 10.2 | 13.4 | 20.8
8 | COc1cccc(NC2=C/C(=N/NC(N)=S)C(=O)N=C2Nc2cccc(OC)c2)c1 | > 50 | – | –
9 | COc1ccc(NC2=C/C(=N/NC(N)=S)C(=O)N=C2Nc2ccc(OC)cc2)cc1 | 10.4 | 17.8 | 22.4
10 | CCOc1ccc(NC2=C/C(=N/NC(N)=S)C(=O)N=C2Nc2ccc(OCC)cc2)cc1 | 13.7 | 31 | 21.3
11 | NC(=S)N/N=C1/C=C(Nc2ccc(F)cc2)C(Nc2ccc(F)cc2)=NC1=O | 1.12 | 3.66 | 3.72
12 | NC(=S)N/N=C1/C=C(Nc2ccc(Br)cc2)C(Nc2ccc(Br)cc2)=NC1=O | 2.58 | 5.84 | 2.15
13 | NC(=S)N/N=C1/C=C(Nc2cccc([N+](=O)[O-])c2)C(Nc2cccc([N+](=O)[O-])c2)=NC1=O | 11.1 | 8.11 | 19.4
14 | NC(=S)N/N=C1/C=C(Nc2ccccc2)C(Nc2ccccc2)=NC1=O | 7.11 | 11.9 | 24.7
15 | Cc1ccccc1NC1=C/C(=N/N=C(\N)SCc2ccccc2)C(=O)N=C1Nc1ccccc1C | 16.3 | 17.1 | 13.8
16 | Cc1cccc(NC2=C/C(=N/N=C(\N)SCc3ccccc3)C(=O)N=C2Nc2cccc(C)c2)c1 | 9.34 | 8.72 | 12.8
17 | Cc1ccc(NC2=C/C(=N/N=C(\N)SCc3ccccc3)C(=O)N=C2Nc2ccc(C)cc2)cc1 | 13.4 | 7.68 | 8.27
18 | N/C(=N\N=C1\C=C(Nc2cccc(Cl)c2)C(Nc2cccc(Cl)c2)=NC1=O)SCc1ccccc1 | 15.2 | 7.16 | 11.7
19 | N/C(=N\N=C1\C=C(Nc2ccc(Cl)cc2)C(Nc2ccc(Cl)cc2)=NC1=O)SCc1ccccc1 | 7.72 | 17.3 | 9.6
20 | N/C(=N\N=C1\C=C(Nc2ccc(F)cc2)C(Nc2ccc(F)cc2)=NC1=O)SCc1ccccc1 | 7.58 | 7.69 | 11.5
21 | COc1ccccc1NC1=C/C(=N/N=C(\N)SCc2ccccc2)C(=O)N=C1Nc1ccccc1OC | 8.34 | 13.1 | 14.5
22 | O=c1[nH]cc(F)c(=O)[nH]1 [FLUOROURACIL] | 7.08 | 11.1 | 10.5
